Laboratory results published in ChEMBL document CHEMBL4265926, “Synthesis and antibacterial activity evaluation of novel biaryloxazolidinone analogues containing a hydrazone moiety as promising antibacterial agents” (Eur J Med Chem, 2018).
Values after ≈ are worked out from the molar mass of the structure shown.

What was measured:
Format in all cases: functional
Enterococcus faecalis = experiment: Antibacterial activity against linezolid-resistant Enterococcus faecalis by broth liquid microdilution method
Outline: (§1)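 Isolates were identified on an automated MicroScan WalkAway 96 system. Susceptibility was tested by broth microdilution following CLSI guidelines. MIC was taken as the lowest concentration giving complete inhibition of bacterial growth. S. aureus ATCC 29213 served as the control strain.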

Enterococcus faecium = experiment: Antibacterial activity against vancomycin-resistant Enterococcus faecium by broth liquid microdilution method; outline: as §1
Staphylococcus aureus [1] = experiment: Antibacterial activity against methicillin-sensitive Staphylococcus aureus by broth liquid microdilution method; outline: as §1
Staphylococcus aureus [2] = experiment: Antibacterial activity against Staphylococcus aureus ATCC 29213 by broth liquid microdilution method; outline: as §1
Staphylococcus aureus [3] = experiment: Antibacterial activity against methicillin-resistant Staphylococcus aureus by broth liquid microdilution method; outline: as §1

SMILES | MIC (Enterococcus faecalis) | MIC (Enterococcus faecium) | MIC (Staphylococcus aureus [1]) | MIC (Staphylococcus aureus [2]) | MIC (Staphylococcus aureus [3])
CC(=O)NC[C@H]1CN(c2ccc(-c3ccc(/C=N/N4CCN(C(=O)OC(C)(C)C)CC4)cc3)c(F)c2)C(=O)O1 | > 2 mg/L | > 2 mg/L | > 2 mg/L | > 2 mg/L | –
COC(=O)N1CCN(/N=C/c2ccc(-c3ccc(N4C[C@H](CNC(C)=O)OC4=O)cc3F)cc2)CC1 | 0.125 mg/L (≈ 0.251 µM) | 0.125 mg/L (≈ 0.251 µM) | 0.125 mg/L (≈ 0.251 µM) | 0.125 mg/L (≈ 0.251 µM) | 0.125 mg/L (≈ 0.251 µM)
CC(=O)NC[C@H]1CN(c2ccc(-c3ccc(/C=N/N4CCN(C(=O)C(F)(F)F)CC4)cc3)c(F)c2)C(=O)O1 | 0.125 mg/L (≈ 0.233 µM) | 0.125 mg/L (≈ 0.233 µM) | 0.125 mg/L (≈ 0.233 µM) | 0.125 mg/L (≈ 0.233 µM) | 0.125 mg/L (≈ 0.233 µM)
CC(=O)NC[C@H]1CN(c2ccc(-c3ccc(/C=N/N4CCN(C(=O)N(C)C)CC4)cc3)c(F)c2)C(=O)O1 | 0.25 mg/L (≈ 0.49 µM) | 0.25 mg/L (≈ 0.49 µM) | 0.0675 mg/L (≈ 0.132 µM) | 0.0675 mg/L (≈ 0.132 µM) | 0.0675 mg/L (≈ 0.132 µM)
CC(=O)NC[C@H]1CN(c2ccc(-c3ccc(/C=N/N4CCS(=O)(=O)CC4)cc3)c(F)c2)C(=O)O1 | 0.25 mg/L (≈ 0.512 µM) | 0.25 mg/L (≈ 0.512 µM) | 0.25 mg/L (≈ 0.512 µM) | 0.25 mg/L (≈ 0.512 µM) | 0.25 mg/L (≈ 0.512 µM)
CC(=O)NC[C@H]1CN(c2ccc(-c3ccc(/C=N/N4CCN(C(=O)c5ccc(Br)cc5)CC4)cc3)c(F)c2)C(=O)O1 | 0.125 mg/L (≈ 0.201 µM) | 0.125 mg/L (≈ 0.201 µM) | 0.125 mg/L (≈ 0.201 µM) | 0.125 mg/L (≈ 0.201 µM) | 0.125 mg/L (≈ 0.201 µM)
COc1cccc(C(=O)N2CCN(/N=C/c3ccc(-c4ccc(N5C[C@H](CNC(C)=O)OC5=O)cc4F)cc3)CC2)c1 | 1 mg/L (≈ 1.74 µM) | 1 mg/L (≈ 1.74 µM) | 0.25 mg/L (≈ 0.436 µM) | 0.25 mg/L (≈ 0.436 µM) | 0.25 mg/L (≈ 0.436 µM)
CC(=O)NC[C@H]1CN(c2ccc(-c3ccc(/C=N/N4CCN(C(=O)CN)CC4)cc3)c(F)c2)C(=O)O1 | 0.5 mg/L (≈ 1.01 µM) | 0.5 mg/L (≈ 1.01 µM) | 0.25 mg/L (≈ 0.503 µM) | 0.125 mg/L (≈ 0.252 µM) | 0.25 mg/L (≈ 0.503 µM)
CC(=O)NC[C@H]1CN(c2ccc(-c3ccc(/C=N/N4CCN(C(=O)c5ccccn5)CC4)cc3)c(F)c2)C(=O)O1 | 0.125 mg/L (≈ 0.23 µM) | 0.125 mg/L (≈ 0.23 µM) | 0.125 mg/L (≈ 0.23 µM) | 0.125 mg/L (≈ 0.23 µM) | 0.125 mg/L (≈ 0.23 µM)
CC(=O)NC[C@H]1CN(c2ccc(-c3ccc(/C=N/N4CCN(S(C)(=O)=O)CC4)cc3)c(F)c2)C(=O)O1 | 0.5 mg/L (≈ 0.966 µM) | 2 mg/L (≈ 3.86 µM) | 1 mg/L (≈ 1.93 µM) | 1 mg/L (≈ 1.93 µM) | 0.5 mg/L (≈ 0.966 µM)
CC(=O)NC[C@H]1CN(c2ccc(-c3ccc(/C=N/N4CCCCC4)cc3)c(F)c2)C(=O)O1 | 0.25 mg/L (≈ 0.57 µM) | 0.5 mg/L (≈ 1.14 µM) | 0.25 mg/L (≈ 0.57 µM) | 0.25 mg/L (≈ 0.57 µM) | 0.25 mg/L (≈ 0.57 µM)
C#CCN1CCN(/N=C/c2ccc(-c3ccc(N4C[C@H](CNC(C)=O)OC4=O)cc3F)cc2)CC1 | 0.125 mg/L (≈ 0.262 µM) | 0.125 mg/L (≈ 0.262 µM) | 0.125 mg/L (≈ 0.262 µM) | 0.125 mg/L (≈ 0.262 µM) | 0.125 mg/L (≈ 0.262 µM)
C=CCN1CCN(/N=C/c2ccc(-c3ccc(N4C[C@H](CNC(C)=O)OC4=O)cc3F)cc2)CC1 | 0.125 mg/L (≈ 0.261 µM) | 0.125 mg/L (≈ 0.261 µM) | 0.125 mg/L (≈ 0.261 µM) | 0.5 mg/L (≈ 1.04 µM) | 0.125 mg/L (≈ 0.261 µM)
CC(=O)NC[C@H]1CN(c2ccc(-c3ccc(/C=N/N4CCN(C(C)=O)CC4)cc3)c(F)c2)C(=O)O1 | 0.25 mg/L (≈ 0.519 µM) | 0.5 mg/L (≈ 1.04 µM) | 0.125 mg/L (≈ 0.26 µM) | 0.25 mg/L (≈ 0.519 µM) | 0.25 mg/L (≈ 0.519 µM)
CC(=O)NC[C@H]1CN(c2ccc(-c3ccc(/C=N/N4CCOCC4)cc3)c(F)c2)C(=O)O1 | 0.25 mg/L (≈ 0.568 µM) | 0.5 mg/L (≈ 1.14 µM) | 0.25 mg/L (≈ 0.568 µM) | 0.5 mg/L (≈ 1.14 µM) | 0.25 mg/L (≈ 0.568 µM)
CC(=O)NC[C@H]1CN(c2ccc(-c3ccc(/C=N/N4CCN(Cc5ccccc5)CC4)cc3)c(F)c2)C(=O)O1 | 0.125 mg/L (≈ 0.236 µM) | 0.125 mg/L (≈ 0.236 µM) | 0.125 mg/L (≈ 0.236 µM) | 0.125 mg/L (≈ 0.236 µM) | 0.125 mg/L (≈ 0.236 µM)
CC(=O)NC[C@H]1CN(c2ccc(-c3ccc(/C=N/N4CCN(C(=O)c5cccnc5)CC4)cc3)c(F)c2)C(=O)O1 | 0.125 mg/L (≈ 0.23 µM) | 0.125 mg/L (≈ 0.23 µM) | 0.125 mg/L (≈ 0.23 µM) | 0.125 mg/L (≈ 0.23 µM) | 0.125 mg/L (≈ 0.23 µM)
CC(=O)NC[C@H]1CN(c2ccc(-c3ccc(/C=N/N4CCN(C(=O)c5cccs5)CC4)cc3)c(F)c2)C(=O)O1 | 0.5 mg/L (≈ 0.91 µM) | 0.5 mg/L (≈ 0.91 µM) | 0.25 mg/L (≈ 0.455 µM) | 0.125 mg/L (≈ 0.227 µM) | 0.25 mg/L (≈ 0.455 µM)
CC(=O)NC[C@H]1CN(c2ccc(-c3ccc(/C=N/N4CCN(C(=O)c5ccc(C(F)(F)F)cc5)CC4)cc3)c(F)c2)C(=O)O1 | 0.125 mg/L (≈ 0.204 µM) | 0.125 mg/L (≈ 0.204 µM) | 0.125 mg/L (≈ 0.204 µM) | 0.125 mg/L (≈ 0.204 µM) | 0.125 mg/L (≈ 0.204 µM)
CC(=O)NC[C@H]1CN(c2ccc(-c3ccc(CNCc4cnn[nH]4)cc3)c(F)c2)C(=O)O1 [RADEZOLID] | 0.5 mg/L (≈ 1.14 µM) | 0.5 mg/L (≈ 1.14 µM) | 0.5 mg/L (≈ 1.14 µM) | 0.5 mg/L (≈ 1.14 µM) | 0.5 mg/L (≈ 1.14 µM)
CC(=O)NC[C@H]1CN(c2ccc(-c3ccc(/C=N/N4CCN(C(=O)c5ccc(Cl)cc5)CC4)cc3)c(F)c2)C(=O)O1 | 0.25 mg/L (≈ 0.432 µM) | 0.25 mg/L (≈ 0.432 µM) | 0.0675 mg/L (≈ 0.117 µM) | 0.0675 mg/L (≈ 0.117 µM) | 0.0675 mg/L (≈ 0.117 µM)
COc1ccc(C(=O)N2CCN(/N=C/c3ccc(-c4ccc(N5C[C@H](CNC(C)=O)OC5=O)cc4F)cc3)CC2)cc1 | 0.125 mg/L (≈ 0.218 µM) | 0.125 mg/L (≈ 0.218 µM) | 0.125 mg/L (≈ 0.218 µM) | 0.125 mg/L (≈ 0.218 µM) | 0.125 mg/L (≈ 0.218 µM)
COc1ccccc1C(=O)N1CCN(/N=C/c2ccc(-c3ccc(N4C[C@H](CNC(C)=O)OC4=O)cc3F)cc2)CC1 | 0.125 mg/L (≈ 0.218 µM) | 0.125 mg/L (≈ 0.218 µM) | 0.0675 mg/L (≈ 0.118 µM) | 0.5 mg/L (≈ 0.872 µM) | 0.125 mg/L (≈ 0.218 µM)
CC(=O)NC[C@H]1CN(c2ccc(-c3ccc(/C=N/N4CCN(C(=O)c5ccco5)CC4)cc3)c(F)c2)C(=O)O1 | 0.25 mg/L (≈ 0.469 µM) | 0.25 mg/L (≈ 0.469 µM) | 0.125 mg/L (≈ 0.234 µM) | 0.25 mg/L (≈ 0.469 µM) | 0.25 mg/L (≈ 0.469 µM)
CC(=O)NC[C@H]1CN(c2ccc(-c3ccc(/C=N/N4CCN(C(=O)c5ccccc5)CC4)cc3)c(F)c2)C(=O)O1 | 0.25 mg/L (≈ 0.46 µM) | 0.25 mg/L (≈ 0.46 µM) | 0.125 mg/L (≈ 0.23 µM) | 0.25 mg/L (≈ 0.46 µM) | 0.25 mg/L (≈ 0.46 µM)
CCC(=O)N1CCN(/N=C/c2ccc(-c3ccc(N4C[C@H](CNC(C)=O)OC4=O)cc3F)cc2)CC1 | 0.125 mg/L (≈ 0.252 µM) | 0.125 mg/L (≈ 0.252 µM) | 0.125 mg/L (≈ 0.252 µM) | 0.125 mg/L (≈ 0.252 µM) | 0.125 mg/L (≈ 0.252 µM)
CC(=O)NC[C@H]1CN(c2ccc(-c3ccc(/C=N/N4CCN(C(=O)c5ccncc5)CC4)cc3)c(F)c2)C(=O)O1 | 0.25 mg/L (≈ 0.459 µM) | 0.25 mg/L (≈ 0.459 µM) | 0.125 mg/L (≈ 0.23 µM) | 0.25 mg/L (≈ 0.459 µM) | 0.25 mg/L (≈ 0.459 µM)
CC(=O)NC[C@H]1CN(c2ccc(-c3ccc(/C=N/N4CCN(C(=O)c5cnccn5)CC4)cc3)c(F)c2)C(=O)O1 | 0.125 mg/L (≈ 0.229 µM) | 0.125 mg/L (≈ 0.229 µM) | 0.125 mg/L (≈ 0.229 µM) | 0.125 mg/L (≈ 0.229 µM) | 0.125 mg/L (≈ 0.229 µM)
